Source: ChEMBL document CHEMBL1141402 (J Med Chem, 2007)
pEC50, pIC50, pKi: −log10 of the molar value. Calls of active or inactive are those of the source. Residues, ends and D or L forms follow the SMILES beside them.

Experiments:
[1] = molecular target: Delta-type opioid receptor (Rattus norvegicus, UniProt P33533); assay: Displacement of [3H]DSLET from delta opioid receptor in rat brain membrane; type: cell membranes
Procedure, shortened: (§1)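 Rat brain membranes incubated for 2 h at 0 °C with [3H]DAMGO (0.72 nM; µ) or [3H]DSLET (0.78 nM; δ). IC50 read from log dose-displacement curves. […] Three to four determinations.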

[2] = molecular target: T1, Delta-type opioid receptor (Homo sapiens, UniProt P41143); assay: Activity at delta opioid receptor assessed as increase in calcium level in CHO cells by aequorin luminescence based calcium assay; type: functional, cell-based
T1 sequence (P41143 whole entry): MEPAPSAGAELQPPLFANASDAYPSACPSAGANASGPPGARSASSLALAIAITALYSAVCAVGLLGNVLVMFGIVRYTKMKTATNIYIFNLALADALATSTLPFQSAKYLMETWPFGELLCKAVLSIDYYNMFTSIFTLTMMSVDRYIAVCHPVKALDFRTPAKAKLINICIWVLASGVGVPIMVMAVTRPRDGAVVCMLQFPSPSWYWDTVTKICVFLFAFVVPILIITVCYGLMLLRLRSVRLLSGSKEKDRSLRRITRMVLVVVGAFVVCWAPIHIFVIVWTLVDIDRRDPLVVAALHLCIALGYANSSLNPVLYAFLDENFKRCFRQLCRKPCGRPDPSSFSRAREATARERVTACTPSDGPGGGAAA

Mu-type opioid receptor [3] = molecular target: Mu-type opioid receptor (Rattus norvegicus, UniProt P33535); assay: Displacement of [3H]DAMGO from mu opioid receptor in rat brain membrane; type: cell membranes; procedure, shortened: as §1
Sequence of Mu-type opioid receptor (Rattus norvegicus, UniProt P33535) (P33535 whole entry): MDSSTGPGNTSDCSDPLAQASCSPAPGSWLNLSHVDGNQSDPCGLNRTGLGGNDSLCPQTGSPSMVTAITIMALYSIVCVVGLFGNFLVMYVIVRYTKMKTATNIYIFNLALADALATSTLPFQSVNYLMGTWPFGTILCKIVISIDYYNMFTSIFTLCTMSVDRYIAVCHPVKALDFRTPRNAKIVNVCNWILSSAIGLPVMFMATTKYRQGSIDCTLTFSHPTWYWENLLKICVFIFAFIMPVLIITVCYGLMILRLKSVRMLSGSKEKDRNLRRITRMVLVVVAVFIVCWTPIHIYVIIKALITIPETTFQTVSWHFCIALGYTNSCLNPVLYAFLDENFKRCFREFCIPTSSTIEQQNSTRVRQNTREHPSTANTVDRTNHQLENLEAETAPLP

Mus musculus [4] = species: Mus musculus; assay: Antinociceptive activity in Swiss Albino mouse assessed as effect on paw licking by hot plate method at 10 ug; type: functional
Procedure, shortened: (§2)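 Mice given peptide i.c.v. in 0.9% NaCl, then put on a 55 ± 0.5 °C hot plate 5 min later. Latencies to paw licking, rearing and jumping recorded with a 240 s cut-off and converted to %MPE against saline control latencies. 10 mice per group; one-way ANOVA with Student-Newman-Keuls post hoc.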

Mus musculus [5] = species: Mus musculus; assay: Antinociceptive activity in Swiss Albino mouse assessed as effect on rearing by hot plate method at 10 ug; type: functional; procedure, shortened: as §2
Mus musculus [6] = species: Mus musculus; assay: Antinociceptive activity in Swiss Albino mouse assessed as effect on jumping by hot plate method at 10 ug; type: functional; procedure, shortened: as §2
[7] = molecular target: Mu-type opioid receptor (Cavia porcellus) (UniProt P97266); assay: Antagonist activity at mu opioid receptor by inhibition of TAPP-induced muscle contraction in guinea pig ileum; type: functional, tissue-based
Sequence of Mu-type opioid receptor (Cavia porcellus) (P97266 whole entry): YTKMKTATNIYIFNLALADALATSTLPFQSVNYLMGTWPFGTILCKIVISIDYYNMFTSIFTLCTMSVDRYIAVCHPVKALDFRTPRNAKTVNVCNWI

Mus musculus [8] = species: Mus musculus; assay: Antagonist effect on endomorphin-2-induced rearing in Swiss Albino mouse by hot plate method; type: functional, organism-based
Procedure, shortened: (§3)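 Mice dosed i.c.v. into the left lateral ventricle, drugs dissolved in 0.9% NaCl; test compound given against endomorphin-2 (3 µg/animal) or DAMGO. Placed on a 55 ± 0.5 °C hot plate 5 min after injection. Latencies to paw licking, rearing and jumping recorded with a 240 s cut-off and expressed as %MPE from control (saline) and test latencies. 10 mice per group; two-way ANOVA with Student-Newman-Keuls.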

[9] = molecular target: Delta-type opioid receptor (Mus musculus) (UniProt P32300); assay: Antagonist activity at delta opioid receptor by inhibition of DPDPE-induced muscle contraction in isolated mouse vas deferens; type: functional, tissue-based
Sequence of Delta-type opioid receptor (Mus musculus) (P32300 whole entry): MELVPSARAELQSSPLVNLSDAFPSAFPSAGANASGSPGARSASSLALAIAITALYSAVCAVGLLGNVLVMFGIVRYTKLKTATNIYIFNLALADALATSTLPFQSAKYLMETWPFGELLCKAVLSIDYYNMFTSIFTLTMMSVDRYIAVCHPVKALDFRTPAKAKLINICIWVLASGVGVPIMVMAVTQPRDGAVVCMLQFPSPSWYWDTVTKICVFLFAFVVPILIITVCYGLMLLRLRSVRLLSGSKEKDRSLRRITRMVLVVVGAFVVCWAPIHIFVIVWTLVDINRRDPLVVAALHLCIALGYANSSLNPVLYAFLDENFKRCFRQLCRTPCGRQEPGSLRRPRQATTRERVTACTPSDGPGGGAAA

Mus musculus [10] = species: Mus musculus; assay: Antagonist effect on DAMGO-induced rearing in Swiss Albino mouse by hot plate method; type: functional, organism-based; procedure, shortened: as §3
Mus musculus [11] = species: Mus musculus; assay: Antagonist effect on DAMGO-induced paw licking in Swiss Albino mouse by hot plate method; type: functional, organism-based; procedure, shortened: as §3
Mus musculus [12] = species: Mus musculus; assay: Antagonist effect on endomorphin-2-induced jumping in Swiss Albino mouse by hot plate method; type: functional, organism-based; procedure, shortened: as §3
Mus musculus [13] = species: Mus musculus; assay: Antagonist effect on endomorphin-2-induced paw licking in Swiss Albino mouse by hot plate method; type: functional, organism-based; procedure, shortened: as §3
Mus musculus [14] = species: Mus musculus; assay: Antagonist effect on DAMGO-induced jumping in Swiss Albino mouse by hot plate method; type: functional, organism-based; procedure, shortened: as §3
Mu-type opioid receptor [15] = molecular target: Mu-type opioid receptor (Homo sapiens, UniProt P35372); assay: Activity at mu opioid receptor assessed as increase in calcium level in CHO cells by aequorin luminescence based calcium assay; type: functional, cell-based
Sequence of Mu-type opioid receptor (Homo sapiens, UniProt P35372) (P35372 whole entry): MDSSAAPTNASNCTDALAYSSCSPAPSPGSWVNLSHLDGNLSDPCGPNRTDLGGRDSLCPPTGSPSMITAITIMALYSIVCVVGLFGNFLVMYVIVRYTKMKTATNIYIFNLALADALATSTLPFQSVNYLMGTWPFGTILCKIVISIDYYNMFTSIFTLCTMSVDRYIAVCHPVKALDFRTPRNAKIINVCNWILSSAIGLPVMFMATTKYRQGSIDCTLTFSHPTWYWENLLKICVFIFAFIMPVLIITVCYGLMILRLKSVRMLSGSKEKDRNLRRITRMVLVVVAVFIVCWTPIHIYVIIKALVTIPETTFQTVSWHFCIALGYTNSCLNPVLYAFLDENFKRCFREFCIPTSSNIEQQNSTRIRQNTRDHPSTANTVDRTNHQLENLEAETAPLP

[16] = molecular target: Delta-type opioid receptor (Mus musculus) (UniProt P32300); assay: (§4) Agonist activity at delta opioid receptor by inhibition of electrically evoked muscle contraction in isolated mouse vas deferens; type: functional, tissue-based
Procedure, shortened: (§5)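 Mouse vas deferens from adult male Swiss Webster mice (30-50 g), killed by cervical dislocation. Field stimulation used 1 ms pulse trains at 0.15 Hz. IC50 taken from the twitch-height reduction across doses.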

Mu-type opioid receptor [17] = molecular target: Mu-type opioid receptor (Cavia porcellus, UniProt P97266); assay: Agonist activity at mu opioid receptor by inhibition of electrically evoked muscle contraction in guinea pig ileum; type: functional, tissue-based
Sequence of Mu-type opioid receptor (Cavia porcellus, UniProt P97266) (P97266 whole entry): as the sequence (P97266 whole entry) above

[18] = molecular target: Mu-type opioid receptor (Cavia porcellus) (UniProt P97266); assay: Agonist activity at mu opioid receptor by inhibition of TAPP-induced muscle contraction in guinea pig ileum at upto 10 uM; type: functional, tissue-based
Procedure, shortened: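 A 2-3 cm segment taken at least 10 cm from the ileocecal junction and mounted in a 20 mL bath of modified Krebs' buffer (NaCl 150, KCl 4.3, CaCl2 1.25, MgCl2 1.0, NaH2PO4 1.7, NaHCO3 25.0, glucose 11.0 mM). Buffer gassed with 95% O2/5% CO2 at 37 °C. Stimulated at 10 pulses/min, 4 ms each, with force-transducer recording. IC50 obtained by regression of the concentration-response curve.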

[19] = molecular target: Delta-type opioid receptor (Mus musculus, UniProt P32300); assay: as §4; type: functional, tissue-based; procedure, shortened: as §5
Sequence of Delta-type opioid receptor (Mus musculus, UniProt P32300) (P32300 whole entry): as the sequence (P32300 whole entry) above

[20] = molecular target: T1, Delta-type opioid receptor; assay: Antagonist activity against delta opioid receptor assessed as effect on deltorphin-2-induced calcium response in CHO cells by aequorin luminescence based calcium assay; type: functional, cell-based; conditions: read-out: pA2 (converted)
Procedure, shortened: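 CHO cells expressing DOR and aequorin. Compounds in BSA medium, then 25 000 cells injected per well. Luminescence recorded for 30 s, cells lysed with 0.3% Triton X-100 and read for a further 15 s. Signal given as fractional luminescence (agonist peak over agonist plus lysis total), from concentration-response curves. Three independent experiments, each in duplicate.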

Sequence of Delta-type opioid receptor (Rattus norvegicus, UniProt P33533) (P33533 whole entry): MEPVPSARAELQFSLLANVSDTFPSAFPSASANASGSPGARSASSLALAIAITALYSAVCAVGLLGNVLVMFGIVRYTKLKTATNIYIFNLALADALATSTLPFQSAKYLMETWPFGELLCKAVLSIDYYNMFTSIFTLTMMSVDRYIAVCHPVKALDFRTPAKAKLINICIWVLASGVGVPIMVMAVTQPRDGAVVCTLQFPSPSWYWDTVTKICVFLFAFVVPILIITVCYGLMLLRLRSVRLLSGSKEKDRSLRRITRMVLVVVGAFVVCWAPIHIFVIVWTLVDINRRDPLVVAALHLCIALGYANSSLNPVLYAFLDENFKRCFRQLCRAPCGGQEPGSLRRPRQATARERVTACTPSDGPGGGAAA

SMILES: Cc1cc(O)cc(C)c1C[C@H](N)C(=O)N1CCC[C@H]1C(=O)N[C@@H](Cc1ccccc1)C(=O)N[C@H](Cc1cccc2ccccc12)C(N)=O [listing 1 of 2 here]
- pKi [1]: 7.57
- pEC50 [2]: 8.45
- pKi (Mu-type opioid receptor [3]): 8.91

SMILES: NC(=O)[C@H](Cc1ccccc1)NC(=O)[C@H](Cc1c[nH]c2ccccc12)NC(=O)[C@@H]1CCCN1C(=O)[C@@H](N)Cc1ccc(O)cc1 [ENDOMORPHIN-1]
- Activity (Mus musculus [4]): 5.99%
- Activity (Mus musculus [5]): 12%
- Activity (Mus musculus [6]): 40.8%

SMILES: Cc1cc(C[C@H](N)C(=O)N2CCC[C@H]2C(=O)N[C@@H](Cc2ccccc2)C(=O)N[C@H](Cc2cccc3ccccc23)C(N)=O)cc(C)c1O
- Ke [7]: 14.9 nM
- Activity (Mus musculus [8]): Dose-dependent effect
- Ke [9]: 227 nM
- Activity (Mus musculus [10]): Dose-dependent effect
- Activity (Mus musculus [11]): Dose-dependent effect
- Activity (Mus musculus [12]): Dose-dependent effect
- Activity (Mus musculus [13]): Dose-dependent effect
- Activity (Mus musculus [14]): Dose-dependent effect

SMILES: NC(=O)[C@@H](Cc1ccc2ccccc2c1)NC(=O)[C@H](Cc1c[nH]c2ccccc12)NC(=O)[C@@H]1CCCN1C(=O)[C@@H](N)Cc1ccc(O)cc1
- pEC50 (Mu-type opioid receptor [15]): 6.61
- IC30 [16]: 4180 nM
- Activity ([16]; filed as partial agonist): Partial agonist
- pIC50 (Mu-type opioid receptor [17]): 5.46
- pEC50 [2]: < 6.00

SMILES: NC(=O)[C@@H](Cc1ccc2ccccc2c1)NC(=O)[C@H](Cc1ccccc1)NC(=O)[C@@H]1CCCN1C(=O)[C@@H](N)Cc1ccc(O)cc1 (HELM PEPTIDE1{Y.P.F.[O=C([C@@H](Cc1ccc2ccccc2c1)N[*:1])[*:2]].[am]}$$$$V2.0)
- Activity (Mus musculus [4]): 0.13%
- Ke [7]: 1260 nM
- Activity (Mus musculus [5]): 0.09%
- Activity [16]: inactive
- Activity (Mus musculus [6]): 2.5%
- pEC50 [2]: < 6.00

SMILES: Cc1cc(O)cc(C)c1C[C@H](N)C(=O)N1CCC[C@H]1C(=O)N[C@@H](Cc1ccccc1)C(=O)N[C@H](Cc1ccc2ccccc2c1)C(N)=O (HELM PEPTIDE1{[Cc1cc(O)cc(C)c1C[C@H](N)C(=O)[*:2]].P.F.[O=C([C@@H](Cc1ccc2ccccc2c1)N[*:1])[*:2]].[am]}$$$$V2.0)
- Activity (Mus musculus [4]): 0.09%
- Ke [7]: 5.86 nM
- Activity (Mus musculus [5]): 0.18%
- Activity (Mus musculus [8]): Dose-dependent effect
- Ke [9]: 250 nM
- Activity (Mus musculus [10]): Dose-dependent effect
- Activity (Mus musculus [11]): Dose-dependent effect
- Activity (Mus musculus [6]): 1.54%
- pEC50 [2]: 7.81
- Activity [18]: inactive
- Activity (Mus musculus [12]): Dose-dependent effect
- Activity (Mus musculus [13]): Dose-dependent effect
- pKi (Mu-type opioid receptor [3]): 8.82
- Activity (Mus musculus [14]): Dose-dependent effect

SMILES: NC(=O)[C@@H](Cc1cccc2ccccc12)NC(=O)[C@H](Cc1ccccc1)NC(=O)[C@@H]1CCCN1C(=O)[C@@H](N)Cc1ccc(O)cc1
- Activity (Mus musculus [4]): 0%
- Ke [7]: 1250 nM
- Activity (Mus musculus [5]): 0.31%
- pIC50 [19]: < 5.00
- Activity (Mus musculus [6]): 0.8%
- pEC50 [2]: < 6.00

SMILES: Cc1cc(O)cc(C)c1C[C@H](N)C(=O)N1CCC[C@H]1C(=O)N[C@@H](Cc1ccccc1)C(=O)N[C@H](Cc1cccc2ccccc12)C(N)=O [listing 2 of 2 here]
- Activity (Mus musculus [4]): 0.13%
- Activity (Mus musculus [5]): 1.06%
- Activity (Mus musculus [6]): 2.73%

SMILES: Cc1cc(O)cc(C)c1C[C@H](N)C(=O)N1CCC[C@H]1C(=O)N[C@@H](Cc1c[nH]c2ccccc12)C(=O)N[C@H](Cc1cccc2ccccc12)C(N)=O [listing 1 of 2 here]
- pEC50 (Mu-type opioid receptor [15]): 8.94
- Kb [20]: 2.57 nM
- pIC50 (Mu-type opioid receptor [17]): 7.80

SMILES: NC(=O)[C@@H](Cc1cccc2ccccc12)NC(=O)[C@H](Cc1c[nH]c2ccccc12)NC(=O)[C@@H]1CCCN1C(=O)[C@@H](N)Cc1ccc(O)cc1
- pEC50 (Mu-type opioid receptor [15]): 7.09
- Activity ([16]; filed as partial agonist): Partial agonist
- pIC50 (Mu-type opioid receptor [17]): 5.38
- pEC50 [2]: < 6.00

SMILES: Cc1cc(O)cc(C)c1C[C@H](N)C(=O)N1CCC[C@H]1C(=O)N[C@@H](Cc1c[nH]c2ccccc12)C(=O)N[C@H](Cc1ccc2ccccc2c1)C(N)=O (HELM PEPTIDE1{[Cc1cc(O)cc(C)c1C[C@H](N)C(=O)[*:2]].P.W.[O=C([C@@H](Cc1ccc2ccccc2c1)N[*:1])[*:2]].[am]}$$$$V2.0) [listing 1 of 2 here]
- pEC50 [2]: 7.53
- pKi (Mu-type opioid receptor [3]): 8.62

SMILES: Cc1cc(O)cc(C)c1C[C@H](N)C(=O)N1CCC[C@H]1C(=O)N[C@@H](Cc1c[nH]c2ccccc12)C(=O)N[C@H](Cc1cccc2ccccc12)C(N)=O [listing 2 of 2 here]
- Activity (Mus musculus [4]): 5.35%
- Activity (Mus musculus [5]): 10.6%
- Activity (Mus musculus [6]): 23.2%

SMILES: Cc1cc(O)cc(C)c1C[C@H](N)C(=O)N1CCC[C@H]1C(=O)N[C@@H](Cc1c[nH]c2ccccc12)C(=O)N[C@H](Cc1ccc2ccccc2c1)C(N)=O (HELM PEPTIDE1{[Cc1cc(O)cc(C)c1C[C@H](N)C(=O)[*:2]].P.W.[O=C([C@@H](Cc1ccc2ccccc2c1)N[*:1])[*:2]].[am]}$$$$V2.0) [listing 2 of 2 here]
- Activity (Mus musculus [4]): 0.17%
- Activity (Mus musculus [5]): 0.49%
- Activity (Mus musculus [6]): 0.58%

SMILES: Cc1cc(C[C@H](N)C(=O)N2CCC[C@H]2C(=O)N[C@@H](Cc2c[nH]c3ccccc23)C(=O)N[C@H](Cc2cccc3ccccc23)C(N)=O)cc(C)c1O
- Ke [9]: 62.4 nM

SMILES: Cc1cc(C[C@H](N)C(=O)N2CCC[C@H]2C(=O)N[C@@H](Cc2c[nH]c3ccccc23)C(=O)N[C@H](Cc2ccc3ccccc3c2)C(N)=O)cc(C)c1O
- Ke [7]: 8.27 nM
- Activity (Mus musculus [8]): Dose-dependent effect
- Activity (Mus musculus [10]): Dose-dependent effect
- Activity ([16]; filed as partial agonist): Partial agonist
- Activity (Mus musculus [11]): Dose-dependent effect
- Activity [18]: inactive
- Activity (Mus musculus [12]): Dose-dependent effect
- Activity (Mus musculus [13]): Dose-dependent effect
- Activity (Mus musculus [14]): Dose-dependent effect
